Values joined by “and” are separate entries in the source; they are usually repeats but may differ in a detail not shown here. Equal entries are not always repeated. Active and inactive are the calls of the source.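 How the source made its calls: active means inhibition above 20% at 50 µM; inactive means the rest.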
Molecular target: Kelch-like ECH-associated protein 1 (Homo sapiens) (UniProt Q14145)
Assay: competitive SPR blockade of Keap1/Nrf2 binding – biophysical, dry powder, orthogonal assay for Keap1-Nrf2 interaction inhibitor project, confirmation (AID 651876)
Settings: Keap1 Kelch binding to Nrf2 peptide, stronger effect = higher value
How it was run: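 Material: Keap1 Kelch domain, biochemical; amount: 40 nM Kelch domain; probe or stimulus: biotinylated 16mer Nrf2 peptide captured on streptavidin CM5 surface; compound: two single doses per compound, 5 µM and 50 µM; timing: Kelch–compound preincubation at room temperature, SPR injection at 25 °C; technique: Double-referenced SPR association slopes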

Sequence of Kelch-like ECH-associated protein 1 (Homo sapiens) (Q14145 whole entry, looked up): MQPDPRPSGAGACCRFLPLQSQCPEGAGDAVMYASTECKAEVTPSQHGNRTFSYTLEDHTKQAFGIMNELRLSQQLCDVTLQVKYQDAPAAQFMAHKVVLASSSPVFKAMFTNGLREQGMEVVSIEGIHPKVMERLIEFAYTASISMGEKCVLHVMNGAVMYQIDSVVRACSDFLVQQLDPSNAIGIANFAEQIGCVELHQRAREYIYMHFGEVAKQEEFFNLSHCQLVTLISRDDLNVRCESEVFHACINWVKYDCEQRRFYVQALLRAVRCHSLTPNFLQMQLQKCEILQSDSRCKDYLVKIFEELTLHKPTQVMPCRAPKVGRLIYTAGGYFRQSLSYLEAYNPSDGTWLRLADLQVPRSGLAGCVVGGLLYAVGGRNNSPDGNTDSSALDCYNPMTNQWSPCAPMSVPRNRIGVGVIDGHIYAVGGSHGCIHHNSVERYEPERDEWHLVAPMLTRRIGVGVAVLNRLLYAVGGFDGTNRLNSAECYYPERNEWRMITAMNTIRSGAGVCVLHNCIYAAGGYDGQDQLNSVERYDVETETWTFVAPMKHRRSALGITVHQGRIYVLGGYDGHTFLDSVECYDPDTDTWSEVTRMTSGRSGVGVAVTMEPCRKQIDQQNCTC

## O=C1c2ccccc2C(=O)N1C[C@@H]1c2ccccc2CCN1C(=O)C1CCCCC1
At 50 µM
  inhibition: 2.1% (inactive)
inhibition, at 5 µM
  inhibition: -0.3%

## Cc1cc(C)c(S(=O)(=O)Nc2ncnc3ccccc23)c(C)c1
At 50 µM
  inhibition: 1.5% (inactive)
inhibition, at 5 µM
  inhibition: -0.6%

## NC(=O)[C@H]1CCCC[C@H]1C(=O)N1CCc2ccccc2[C@H]1CN1C(=O)c2ccccc2C1=O
At 50 µM
  inhibition: 36.7%
inhibition, at 5 µM
  inhibition: 5.6%

## O=C(NC[C@@H]1c2ccccc2CCN1C(=O)[C@@H]1CCCC[C@@H]1C(=O)O)OCC1c2ccccc2-c2ccccc21
At 50 µM
  inhibition: 3.6% (inactive)
inhibition, at 5 µM
  inhibition: 5%

## Cc1cc(C)c(S(=O)(=O)Nc2nc(NCCO)nc3ccccc23)c(C)c1
At 50 µM
  inhibition: 6.8% (inactive)
inhibition, at 5 µM
  inhibition: 3.6%

## O=C(NC[C@@H]1c2ccccc2CCN1C(=O)[C@@H]1CCCC[C@@H]1C(=O)O)c1ccc(CN2CCOCC2)cc1
At 50 µM
  inhibition: 24.9%
inhibition, at 5 µM
  inhibition: -1.2%

## C=CC(=O)NC[C@@H]1c2ccccc2CCN1C(=O)[C@@H]1CCCC[C@@H]1C(=O)O
At 50 µM
  inhibition: 1.1% (inactive)
inhibition, at 5 µM
  inhibition: -5.2%

## COC(=O)C1CCCCC1C(=O)N1CCc2ccccc2C1CN1C(=O)c2ccccc2C1=O (stereo not drawn)
At 50 µM
  inhibition: 6.8% (inactive)
inhibition, at 5 µM
  inhibition: 3.3%

## O=C(O)c1ccccc1C(=O)NC[C@@H]1c2ccccc2CCN1C(=O)[C@@H]1CCCC[C@@H]1C(=O)O
At 50 µM
  inhibition: 9.5% (inactive)
inhibition, at 5 µM
  inhibition: 0.9%

## O=C(O)/C=C\C(=O)N1CCc2ccccc2C1CN1C(=O)c2ccccc2C1=O (stereo not drawn)
At 50 µM
  inhibition: 21.5%
inhibition, at 5 µM
  inhibition: 1.1%

## Cc1ccc(S(=O)(=O)Nc2cc(C(C(=O)OC(C)C)C(=O)C(F)(F)F)c(O)c3ccccc23)c(C)c1 (stereo not drawn)
At 50 µM
  inhibition: 97%
inhibition, at 5 µM
  inhibition: 57.8%

## O=C(O)C1CCCCC1C(=O)NCC1c2ccccc2CCN1C(=O)Cc1ccccc1 (stereo not drawn)
At 50 µM
  inhibition: -4% (inactive)
inhibition, at 5 µM
  inhibition: 3.3%

## O=C(O)CCCC(=O)N1CCc2ccccc2C1CN1C(=O)c2ccccc2C1=O (stereo not drawn)
At 50 µM
  inhibition: 2.3% (inactive)
inhibition, at 5 µM
  inhibition: 6.4%

## NC(=O)c1ccccc1C(=O)NC[C@@H]1c2ccccc2CCN1C(=O)[C@@H]1CCCC[C@@H]1C(=O)O
At 50 µM
  inhibition: 83%
inhibition, at 5 µM
  inhibition: 38.6%

## Cc1ccc(S(=O)(=O)NNc2nc(C(C(=O)OC(C)C)C(=O)C(F)(F)F)nc3ccccc23)cc1 (stereo not drawn)
At 50 µM
  inhibition: 28.3%
inhibition, at 5 µM
  inhibition: 4.9%

## O=C1c2ccccc2C(=O)N1CC1c2ccccc2CCN1C(=O)Cc1ccccc1 (stereo not drawn)
At 50 µM
  inhibition: 3.5% (inactive)
inhibition, at 5 µM
  inhibition: 3.1%

## Cc1ccc(S(=O)(=O)NNc2nc(NCC(N)=O)nc3ccccc23)cc1
At 50 µM
  inhibition: -9.9% (inactive)
inhibition, at 5 µM
  inhibition: -3.5%

## CC(C)OC(=O)C(C(=O)C(F)(F)F)c1cc(NS(=O)(=O)c2ccccc2)c2ccccc2c1O (stereo not drawn)
At 50 µM
  inhibition: 59%
inhibition, at 5 µM
  inhibition: 12.7%

## O=C(NCCc1ccccc1)c1ccccc1C(=O)NC[C@@H]1c2ccccc2CCN1C(=O)C1CCCCC1C(=O)O (stereo partly drawn)
At 50 µM
  inhibition: 47.1%
inhibition, at 5 µM
  inhibition: 3.3%

## O=C(O)[C@H]1CCCC[C@H]1C(=O)NC(CN1C(=O)c2ccccc2C1=O)c1ccccc1 (stereo partly drawn)
At 50 µM
  inhibition: 0.3% (inactive)
inhibition, at 5 µM
  inhibition: 0.3%

## O=C(NCCO)c1ccccc1C(=O)NC[C@@H]1c2ccccc2CCN1C(=O)C1CCCCC1C(=O)O (stereo partly drawn)
At 50 µM
  inhibition: 32.1%
inhibition, at 5 µM
  inhibition: 7.5%

## Cc1cc(C)c(S(=O)(=O)Nc2cc(C(C(=O)OCc3ccccc3)C(=O)OCc3ccccc3)c(O)c3ccccc23)c(C)c1
At 50 µM
  inhibition: 7.1% (inactive)
inhibition, at 5 µM
  inhibition: 4.69%

## O=C1c2ccccc2C(=O)N1CC1=NCCc2ccccc21
At 50 µM
  inhibition: -0.2% (inactive)
inhibition, at 5 µM
  inhibition: 1.1%

## O=C(O)[C@H]1C2C=CC(C2)[C@H]1C(=O)N1CCc2ccccc2C1CN1C(=O)c2ccccc2C1=O (stereo partly drawn)
At 50 µM
  inhibition: 42.4%
inhibition, at 5 µM
  inhibition: 4.9%

## O=C(NC[C@@H]1c2ccccc2CCN1C(=O)[C@@H]1CCCC[C@@H]1C(=O)O)c1ccc(CCl)cc1
At 50 µM
  inhibition: 22.7%
inhibition, at 5 µM
  inhibition: -1%

## O=C(O)[C@H]1CCCC[C@H]1C(=O)N1CCC2=C(CCCC2)C1CN1C(=O)c2ccccc2C1=O (stereo partly drawn)
inhibition, at 5 µM
  inhibition: 12.5% and -3.6%

## COC(=O)C(C(=O)OC)c1cc(NS(=O)(=O)c2c(C)cc(C)cc2C)c2ccccc2c1O
At 50 µM
  inhibition: 93.1%
inhibition, at 5 µM
  inhibition: 65.9%
